Bioassay records deposited in PubChem BioAssay by several laboratories.
Compounds with a hit are over-represented: about 2.6% of the library has one in this group of screens.
UCH37 DUB inh – human UCH37 deubiquitinating enzyme inhibition. 330,000 tested, 0.33% active. Q9Y5K5. purified proteasome/UCH37, Ub-AMC cleavage fluorescence. inhibition, % (concentration not given with the values);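 active = mean inhibition over replicate wells above about 20%, limit read from the data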;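 also: 0% = compound-free wells with enzyme and 100% = wells lacking proteasome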
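system = Proteasome-associated human UCH37 deubiquitinase | amount = 0.15 nM proteasome as dispensed | medium = pH 7.4 Tris-HCl (50 mM) with ovalbumin, ATP-MgCl2, DTT | incubation = 30 min preincubation with enzyme, 25 min cleavage at room temperature | detection = AMC fluorescence 355/460 nm | read-out basis = percent inhibition | controls = no-proteasome and no-compound wells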
SENP7 inh – SENP7 protease inhibition | Q9BQF6 | recombinant SENP7, Z-RLRGG-aminoluciferin luminescence, 40 min | inhibition, % at 5 µM | 330,000 tested, 1.5% active;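 active = inhibition above about 50% at the single test dose, limit read from the data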;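 also: plate controls were DMSO with enzyme for no effect and no enzyme buffer wells for full effect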
Target sequence (Q9BQF6 706-1050 limits assumed): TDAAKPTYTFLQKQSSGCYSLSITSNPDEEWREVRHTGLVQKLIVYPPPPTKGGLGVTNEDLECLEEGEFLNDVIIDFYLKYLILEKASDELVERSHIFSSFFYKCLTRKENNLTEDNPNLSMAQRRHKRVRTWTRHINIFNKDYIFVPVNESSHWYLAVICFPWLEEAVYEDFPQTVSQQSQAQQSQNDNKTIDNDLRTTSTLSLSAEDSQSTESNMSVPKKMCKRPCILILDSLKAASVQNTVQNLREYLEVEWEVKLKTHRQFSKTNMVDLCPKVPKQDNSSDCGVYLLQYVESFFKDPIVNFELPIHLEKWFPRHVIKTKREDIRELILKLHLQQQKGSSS
SENP1 inh – SENP1 (human) catalytic domain inhibition | recombinant SENP1 catalytic domain, CyPet-SUMO1-YPet FRET cleavage | inhibition, % at 10 µM | 360,000 tested, 0.21% active;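 active = inhibition at least 30% at 10 µM, raw YFP signal under a set limit, fluorescence ratio 0.5 to 1.5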;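 also: 0% = enzyme with DMSO and 100% = no enzyme wells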
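Controls: no-enzyme wells low, DMSO-plus-enzyme wells high control. Test system: human recombinant His6-tagged SENP1 catalytic domain enzyme. Reagent: SFCypet-SUMO1-SFYpet FRET protein substrate, 25 nM final. Doses: one dose per compound, 10 µM, 0.5% DMSO. Detection: FRET, CFP and YFP emission. Timing: 50 min reaction at room temperature.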
SENP8 block-1 – blocks human SENP8 cleavage of Nedd8 substrate; Q96LD8; recombinant SENP8, Nedd8 substrate fluorescence; inhibition, % at 20 µM; 360,000 tested, 0.64% active; in the data active = inhibition mostly above about 40%, no sharp cut-off; inactive = mostly below about 27%
Target sequence (Q96LD8 whole entry, looked up): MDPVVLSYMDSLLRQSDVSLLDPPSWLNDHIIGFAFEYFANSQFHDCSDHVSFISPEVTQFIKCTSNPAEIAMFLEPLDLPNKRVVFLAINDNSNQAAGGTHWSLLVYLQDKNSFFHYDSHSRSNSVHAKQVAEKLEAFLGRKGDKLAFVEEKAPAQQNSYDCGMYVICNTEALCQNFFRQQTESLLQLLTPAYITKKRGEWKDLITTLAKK
SENP8 block-2 – inhibitors of human SENP8 protease. Q96LD8. purified SENP8, Z-RLRGG-aminoluciferin cleavage, luminescence. inhibition, % at 10 µM. 330,000 tested, 1.2% active; in the data active = inhibition above about 50%
SENP6 block – blocks the human protease SENP6; Q9GZR1; Recombinant SENP6 catalytic domain, aminoluciferin luminescence; inhibition, % at 10 µM; 330,000 tested, 1.8% active; AID 2599;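 active = inhibition above about 50% at the single tested dose, limit read from the data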;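 also: plate controls were DMSO wells with enzyme for no effect and DMSO wells lacking enzyme for full effect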
SENP8 confirm – confirmation of human SENP8 protease inhibitors; inhibition, % at 12.5 µM; shares compounds with SENP7 inh; 6,200 tested, 40% active; Recombinant SENP8, Z-RLRGG-aminoluciferin luminescence, 60 min; AID 488912;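 active = mean inhibition across replicates above about 50%, limit read from the data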
SENP6 conf – human SENP6 inhibition, confirmed | 6,200 tested, 58% active | shares compounds with SENP7 inh | inhibition, % at 12.5 µM | recombinant SENP6, Z-RLRGG-aminoluciferin luminescence
SENP7 confirm – human SENP7 inhibition, confirmed | shares compounds with SENP7 inh | recombinant SENP7, Z-RLRGG-aminoluciferin luminescence, 40 min | inhibition, % at 12.5 µM | 6,200 tested, 69% active | AID 488917
Casp3 SENP sel – caspase-3 inhibition (SENP selectivity assay); shares compounds with SENP7 inh; purified caspase-3, Z-DEVD-aminoluciferin luminescence, 60 min; inhibition, % at 12.5 µM; 6,200 tested, 60% active; AID 488918;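 active = mean inhibition above about 50%, limit read from the data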;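 also: plate controls were enzyme with DMSO for no effect and wells without caspase-3 for full effect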
SENP luc ctr – interferes with luciferase luminescence in SENP counter-screen; Pre-incubated SENP8/Z-RLRGG-aminoluciferin, luciferase luminescence interference; 6,200 tested, 39% active; shares compounds with SENP7 inh; AID 488919; inhibition, % at 12.5 µM;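 active = mean inhibition above about 50% when retested at one dose, limit read from the data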;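 also: plate controls were DMSO wells with completed reaction for no effect and substrate without enzyme for full effect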
Active calls of the source: *; i = inactive; · = not tested or not shown; ! = not confirmed by another sample.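 The calls were made as follows, unless noted: active = mean inhibition above about 50% in the one-dose retest (limit read from the data); inactive = the rest.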

SMILES	UCH37 DUB inh	SENP7 inh	SENP1 inh	SENP8 block-1	SENP8 block-2	SENP6 block	SENP8 confirm	SENP6 conf	SENP7 confirm	Casp3 SENP sel	SENP luc ctr
Cc1ccc(COc2ccc3c(c2)OCO3)cc1	6	86*	1	7	75*	91*	48	85*	98*	70*	31
COCCCNc1nc2c(-c3ccc(Cl)cc3)nnn2c2ccccc12	-448	2	-39	-376	5	2	·	·	·	·	·
Cc1cc(COc2ccccc2)oc1C(=O)O	2	100*	1	21	97*	95*	99*	100*	103*	88*	98*
N#Cc1ccccc1CSc1ccc(-c2nc3ccccc3[nH]2)cn1	0	6	1	-48	49	64*	67*	63*	80*	34	53*
Nc1c(C(=O)O)ccc2c1C(=O)c1ccccc1C2=O	14	4	5	29	54*	-9	69*	66*	83*	79*	73*
Cc1cc(C)nc(SCc2ccc(C(=O)NN=Cc3cccnc3)cc2)n1	-1	·	·	·	·	·	·	·	·	·	·
OC1(c2ccccc2)CC(=Nn2cnnc2)C=C1c1ccccc1 (centres undefined)	3	·	·	·	·	·	·	·	·	·	·
CN(C)c1ccc(CCc2ccc(N)cc2)cc1	-61	11	4	-460	-5	-8	·	·	·	·	·
O=c1c2ccccc2oc2ccc(-c3ccc4cc[nH]c4c3)cc12	-2	62*	1	-18	53*	50*	-10	4	8	3	-2
O=C(Oc1ccc2c(c1)OCO2)c1ccc(F)cc1Cl	0	88*	3	8	75*	91*	73*	84*	97*	77*	75*
Oc1ccc2ccccc2c1N=Nc1ccccc1F	2	7	3	2	-6	16	·	·	·	·	·
CCCC(=O)C1=C(O)C(C(=O)OC)C(C)(C)CC1=Nc1ccc(N)cc1 (centres undefined)	9	1	-1	20	-3	-2	·	·	·	·	·
COc1ccccc1NS(=O)(=O)c1cccc(C(=O)NN=C(C)c2cccnc2)c1	1	·	·	·	·	·	·	·	·	·	·
CC(=C/c1ccccc1)/C=N/NC(=O)c1ccccn1	·	81*	1	-36	61*	69*	72*	71*	92*	85*	73*
O=S(=O)(c1ccccc1)c1ccc(NCc2ccco2)cc1	1	7	-2	-92	6	18	·	·	·	·	·
COc1cccc(C(=O)O/N=C(\N)c2ccc(C)cc2)c1	3	83*	2	9	57*	73*	74*	76*	93*	79*	58*
Cc1ccc(NC(=O)c2ccn(C)n2)c(Br)c1	2	44	3	18	42	61*	47	42	81*	68*	61*
FC(F)(F)c1cccc(-c2nc(-c3ccncc3)no2)c1	3	·	0	18	·	·	·	·	·	·	·
COc1ccc(O)c(-c2cc(-c3cccc(Br)c3)n[nH]2)c1	-3	7	-15	-11	24	59*	40	34	69*	-1	5
Cc1cc(C)nc(SCC(=O)NN=Cc2cccc([N+](=O)[O-])c2)n1	2	·	·	·	·	·	·	·	·	·	·
Cc1cc2nc(N=C(N)NC(=O)N3c4ccccc4Sc4ccccc43)nc(C)c2cc1C	1	·	·	·	·	·	·	·	·	·	·
CCN(CC)c1ccc(C=NNC(=S)NCc2ccccc2)cc1	-57	·	·	·	·	·	·	·	·	·	·
CCN(CC)Cc1c(O)ccc2c(=O)c(-c3ccc4c(c3)OCCO4)coc12	-33	-1	0	-484	-2	-8	·	·	·	·	·
CCOC(=O)c1sc(NC(=O)c2ccc(C)o2)nc1C	2	12	-5	-99	64*	70*	36	74*	91*	84*	19
Nc1nnnn1N=Cc1cccs1	3	·	·	·	·	·	·	·	·	·	·
SMILES	UCH37 DUB inh	SENP7 inh	SENP1 inh	SENP8 block-1	SENP8 block-2	SENP6 block	SENP8 confirm	SENP6 conf	SENP7 confirm	Casp3 SENP sel	SENP luc ctr
COc1ccc(/C=N/NC(=O)c2nn(-c3ccc(C)c(C)c3)c(=O)c3ccccc23)cc1	·	-4	-1	-11	-8	-7	·	·	·	·	·
C/C(=N/OC(=O)c1ccc(F)cc1)c1ccc(C)cc1	·	71*	2	20	55*	60*	12	8	18	17	5
Cc1ccc(-c2nc3cc(NC(=O)C(C)C)ccc3o2)cc1C	-27	98*	0	-280	92*	95*	5	23	12	77*	3
Cc1cc(-n2c(C)cc(C(=O)COc3ccc(F)c(F)c3)c2C)no1	1	40	-4	2	46	64*	60*	59*	81*	48	26
O=C1C(=Cc2ccco2)C(=O)c2ccccc21	5	19	8	18	-8	2	·	·	·	·	·
c1ccc(-c2noc(-c3cccc4ccccc34)n2)cc1	-4	49	0	-396	11	31	·	·	·	·	·
Nc1c(C(=O)O)cnc2c(-c3ccc(Cl)cc3)cnn12	-14	100*	-2	-401	98*	95*	52*	100*	103*	98*	96*
COc1cc2c(C#N)c(N3CCCC3)nc(N)c2c(N)n1	-279	73*!	-29	i	88*	95*	44	62*	37	7	-2
O=C(Nc1cccnc1)c1cc(-c2ccco2)on1	2	58*	-1	18	23	49	40	39	64*	79*	1
COc1ccc(C=NNC(=O)c2ccccc2F)cc1CN1CCN(c2ccc(F)cc2)CC1	-2	·	·	·	·	·	·	·	·	·	·
Nc1c(-c2ccccc2)cnc2c(-c3ccccc3)cnn12	-60	74*	-1	i	5	43	8	19	50*	55*	2
O=[N+]([O-])c1cnccc1Nc1ccccc1	7	7	5	19	4	-4	·	·	·	·	·
COCCNC(=S)NN=C(C)c1ccccc1F	1	·	·	·	·	·	·	·	·	·	·
c1csc(-c2nc(CN3CCSCC3)cs2)c1	2	88*	-1	-19	74*	80*	80*	80*	96*	94*	86*
COc1cc(NC(=S)Nc2cccc(Cl)c2Cl)c(OC)cc1Cl	0	-6	-1	22	-8	-18	·	·	·	·	·
O=C(Nc1ccccc1)Nc1cccn(Cc2c(F)cccc2Cl)c1=O	0	13	-3	-233	55*	58*	17	49	92*	50*	14
